In ChEMBL document CHEMBL1126857, “14 beta-[(p-nitrocinnamoyl)amino]morphinones, 14 beta-[(p-nitrocinnamoyl)amino]-7,8-dihydromorphinones, and their codeinone analogues: synthesis and receptor activity” (J Med Chem, 1993) one finds Bmax (fM bound (mg of protein)-1), IC50 and Kd data, which are given here for 15 compounds.

In general, IC50 refers to the midpoint of a concentration-inhibition curve. The low end stands for inhibition by little substance, the high end for a need for much substance. For orientation: Kd means the equilibrium constant for the complex coming apart. High values mean lower affinity, low ones higher affinity.

Sequence of Mu-type opioid receptor (P79350 whole entry): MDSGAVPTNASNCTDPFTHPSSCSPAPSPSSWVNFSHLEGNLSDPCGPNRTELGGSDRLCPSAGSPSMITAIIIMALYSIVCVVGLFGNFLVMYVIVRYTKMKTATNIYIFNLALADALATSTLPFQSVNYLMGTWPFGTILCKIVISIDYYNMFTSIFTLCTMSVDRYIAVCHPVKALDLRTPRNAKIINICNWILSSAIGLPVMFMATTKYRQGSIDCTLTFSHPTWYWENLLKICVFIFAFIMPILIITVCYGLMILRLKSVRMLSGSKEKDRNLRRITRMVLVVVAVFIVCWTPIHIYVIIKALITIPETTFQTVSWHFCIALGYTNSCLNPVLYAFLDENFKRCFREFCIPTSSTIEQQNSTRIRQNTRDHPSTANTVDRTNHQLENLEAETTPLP

System in one assay: not listed separately
Briefly: Bmax value expressed in (f mol bound)/mg of protein. The procedure, abridged:
(§1)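 Bovine striatal membranes (10 mg protein) pretreated 60 min at 25 °C with or without 20 nM ligand in 50 mM Tris-HCl pH 7.5, then washed by centrifugation five times. [3H]DAMGO saturation, 0.05–6.4 nM, 60 min at 25 °C, then filtration. Nonspecific binding with 10 μM naloxone; Bradford protein. Kd/Bmax by nonlinear regression; triplicate, three experiments.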
On to `C[C@@]12Oc3c(O)ccc4c3C13CCN(CC1CC1)C(C4)[C@]3(NC(=O)/C=C/c1ccc([N+](=O)[O-])cc1)CCC2=O` (some centres not stated), for which the Bmax (fM bound (mg of protein)-1) was 100.

The next assay concerns the target Mu-type opioid receptor (Bos taurus, UniProt P79350). Briefly: Binding affinity against mu opioid receptor from calf frontal cortex. The method in brief: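 Calf frontal cortex membranes (10 mg wet weight), prewashed and preincubated 15 min at 37 °C, in 50 mM Tris-HCl pH 7.5 with 10 mM MgSO4 and 0.5 mM EDTA. Competition against 0.8 nM [3H]DAMGO at eight ligand concentrations, 30 min at 37 °C, in triplicate. Nonspecific binding with 1 μM naloxone. Filtration, then scintillation counting; IC50 taken.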
As to `COc1ccc2c3c1O[C@@]1(C)C(=O)C=C[C@@]4(NC(=O)/C=C/c5ccc([N+](=O)[O-])cc5)C(C2)N(C)CCC314` (some centres not stated), the IC50 stood at 36.2 nM. Regarding `C[C@@]12Oc3c(O)ccc4c3C13CCN(CC1CC1)C(C4)[C@]3(NC(=O)/C=C/c1ccc([N+](=O)[O-])cc1)C=CC2=O` (some centres not stated), the half-maximal inhibitory concentration (IC50) amounted to 1.88 nM. Same read-out and setting: for `O=C(/C=C/c1ccc([N+](=O)[O-])cc1)N[C@@]12C=CC(=O)[C@@H]3Oc4c(O)ccc5c4C31CCN(CC1CC1)C2C5` (some centres not stated) the value was 7.8 nM; for `COc1ccc2c3c1O[C@H]1C(=O)C=C[C@@]4(NC(=O)/C=C/c5ccc([N+](=O)[O-])cc5)C(C2)N(CC2CC2)CCC314` (some centres not stated), 1.45 nM; for `COc1ccc2c3c1O[C@H]1C(=O)CC[C@@]4(NC(=O)/C=C/c5ccc([N+](=O)[O-])cc5)C(C2)N(C)CCC314` (some centres not stated), 0.44 nM. On the same count and under the same terms, for `COc1ccc2c3c1O[C@H]1C(=O)C=C[C@@]4(NC(=O)/C=C/c5ccc([N+](=O)[O-])cc5)C(C2)N(C)CCC314` (some centres not stated) the value was 1.01 nM; for `COc1ccc2c3c1O[C@@]1(C)C(=O)CC[C@@]4(NC(=O)/C=C/c5ccc([N+](=O)[O-])cc5)C(C2)N(C)CCC314` (some centres not stated), 104 nM; for `COc1ccc2c3c1O[C@@]1(C)C(=O)C=C[C@@]4(NC(=O)/C=C/c5ccc([N+](=O)[O-])cc5)C(C2)N(CC2CC2)CCC314` (some centres not stated), 36.8 nM. In turn, `COc1ccc2c3c1O[C@@]1(C)C(=O)CC[C@@]4(NC(=O)/C=C/c5ccc([N+](=O)[O-])cc5)C(C2)N(CC2CC2)CCC314` (some centres not stated) had an IC50 of 32 nM. Same read-out and setting: under `O=C(/C=C/c1ccc([N+](=O)[O-])cc1)N[C@@]12CCC(=O)[C@@H]3Oc4c(O)ccc5c4[C@@]31CCN(CC1CC1)[C@@H]2C5` stands 0.87 nM. On the same count and under the same terms, under `C[C@@]12Oc3c(O)ccc4c3C13CCN(CC1CC1)C(C4)[C@]3(NC(=O)CCc1ccc([N+](=O)[O-])cc1)CCC2=O` (some centres not stated) stands 24 nM. On the same count and under the same terms, under `C[C@@]12Oc3c(O)ccc4c3C13CCN(CC1CC1)C(C4)[C@]3(NC(=O)/C=C/c1ccc([N+](=O)[O-])cc1)CCC2=O` (some centres not stated) stands 0.52 nM; under `CN1CC[C@]23c4c5ccc(O)c4O[C@H]2C(=O)CC[C@@]3(NC(=O)/C=C/c2ccc([N+](=O)[O-])cc2)[C@H]1C5`, 0.28 nM; under `CN1CCC23c4c5ccc(O)c4O[C@H]2C(=O)C=C[C@@]3(NC(=O)/C=C/c2ccc([N+](=O)[O-])cc2)C1C5` (some centres not stated), 1.45 nM. Consider `CN1CCC23c4c5ccc(O)c4O[C@@]2(C)C(=O)C=C[C@@]3(NC(=O)/C=C/c2ccc([N+](=O)[O-])cc2)C1C5` (some centres not stated), for which the IC50 came to 0.8 nM.

Target in the next assay: not listed separately
Put plainly: Tested for its binding effect on [3H]- DAMGO in bovine striatal membrane at 20 nM. It counts as functional, cell membranes, Bos taurus, Striatum. The procedure, abridged: as §1
As for `C[C@@]12Oc3c(O)ccc4c3C13CCN(CC1CC1)C(C4)[C@]3(NC(=O)/C=C/c1ccc([N+](=O)[O-])cc1)CCC2=O` (some centres not stated), the dissociation constant (Kd) stood at 0.82 nM.
